In ChEMBL document CHEMBL3751709, “Concise Synthesis of Spergualin-Inspired Molecules With Broad-Spectrum Antibiotic Activity” (2015):
≈ marks a conversion by molar mass, not a printed value. Calls of active or inactive are those of the source. The rule behind the calls is not given here.

How the values were obtained:
Assay type in all cases: functional
[1] = tested on: Escherichia coli; assay: Antimicrobial activity against Escherichia coli K-12 MG1655 after 24 hrs by double dilution method
Method in brief: (§1)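 Double (2-fold) dilution series added to inoculum at OD600 0.1, giving final 256 to 2 μg/mL. H. influenzae was scraped from agar into supplemented BHI medium. Other strains were diluted from an overnight LB culture (37 °C, 200 rpm) into LB. Plates were covered and shaken at 200 rpm, 37 °C, for 24 h before MIC was read. At least two runs in triplicate.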

[2] = tested on: Haemophilus influenzae; assay: Antimicrobial activity against Haemophilus influenzae ATCC 51907 after 24 hrs by double dilution method; method in brief: as §1
[3] = tested on: Bacillus anthracis; assay: Antimicrobial activity against Bacillus anthracis 34F2 Sterne after 24 hrs by double dilution method
[4] = tested on: Bacillus cereus; assay: Antimicrobial activity against Bacillus cereus ATCC 11778 after 24 hrs by double dilution method; method in brief: as §1
[5] = tested on: Bacillus subtilis; assay: Antimicrobial activity against Bacillus subtilis 168 after 24 hrs by double dilution method; method in brief: as §1
[6] = tested on: Staphylococcus aureus; assay: Antimicrobial activity against Staphylococcus aureus RN4220 after 24 hrs by double dilution method; method in brief: as §1
[7] = tested on: Staphylococcus aureus; assay: Bactericidal activity against Staphylococcus aureus RN4220 8 to 16 ug/ml at after 4 to 24 hrs by time kill assay
Method in brief: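 Time-kill: 5 mL S. aureus cultures at OD600 0.1 were treated with compound (final 8 to 16 μg/mL) or DMSO. 100 μL was sampled at 0, 4 and 24 h, serially diluted 10-fold in sterile PBS, and 2 μL spotted on LB agar to count CFUs.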

O=Cc1ccc(Br)cc1
MIC [1]: inactive
MIC [2]: inactive
MIC [3]: inactive
MIC [4]: inactive
MIC ([5]; subsp. subtilis str. 168): inactive
MIC [6]: inactive

N=C(N)NCCCC[C@H](O)CC(=O)N[C@@H](O)C(=O)NCCCCNCCCN
MIC ([1]; K-12 MG1655, 24 h): 50 µg/mL (≈ 124 µM)
MIC [3]: 12.5 µg/mL (≈ 31 µM)
MIC ([4]; ATCC 11778, 24 h): 50 µg/mL (≈ 124 µM)
MIC ([5]; subsp. subtilis str. 168, 24 h): 6.25 µg/mL (≈ 15.5 µM)
MIC ([6]; RN4220, 24 h): 6.25 µg/mL (≈ 15.5 µM)

O=C(O)CCS
MIC [1]: inactive
MIC [2]: inactive
MIC [3]: inactive
MIC [4]: inactive
MIC ([5]; subsp. subtilis str. 168): inactive
MIC [6]: inactive

CC(C)C1CCC(C(=O)NCC(=O)NCc2ccccc2)CC1 (stereo not drawn)
MIC ([1]; K-12 MG1655, 24 h): > 128 µg/mL
MIC ([2]; ATCC 51907, 24 h): > 128 µg/mL
MIC [3]: > 128 µg/mL
MIC ([4]; ATCC 11778, 24 h): > 128 µg/mL
MIC ([5]; subsp. subtilis str. 168, 24 h): > 128 µg/mL
MIC ([6]; RN4220, 24 h): > 128 µg/mL

N#Cc1ccc(C(=O)N(CCCc2ccccc2)CC(=O)N2CCNCC2)cc1
MIC ([1]; K-12 MG1655, 24 h): > 128 µg/mL
MIC ([2]; ATCC 51907, 24 h): > 128 µg/mL
MIC [3]: > 128 µg/mL
MIC ([4]; ATCC 11778, 24 h): > 128 µg/mL
MIC ([5]; subsp. subtilis str. 168, 24 h): > 128 µg/mL
MIC ([6]; RN4220, 24 h): > 128 µg/mL

NCCCCNCCCN
MIC [1]: inactive
MIC [2]: inactive
MIC [3]: inactive
MIC [4]: inactive
MIC ([5]; subsp. subtilis str. 168): inactive
MIC [6]: inactive

CCC(C)C(=O)NCC(=O)N1CCN(Cc2ccccc2)CC1 (stereo not drawn)
MIC ([1]; K-12 MG1655, 24 h): > 128 µg/mL
MIC ([2]; ATCC 51907, 24 h): > 128 µg/mL
MIC [3]: > 128 µg/mL
MIC ([4]; ATCC 11778, 24 h): > 128 µg/mL
MIC ([5]; subsp. subtilis str. 168, 24 h): > 128 µg/mL
MIC ([6]; RN4220, 24 h): > 128 µg/mL

CN(C)[C@@H]1C(O)=C(C(N)=O)C(=O)[C@@]2(O)C(O)=C3C(=O)c4c(O)cccc4[C@@](C)(O)[C@H]3C[C@@H]12 [TETRACYCLINE]
MIC ([1]; K-12 MG1655, 24 h): < 2 µg/mL
MIC ([2]; ATCC 51907, 24 h): < 2 µg/mL
MIC [3]: < 2 µg/mL
MIC ([4]; ATCC 11778, 24 h): < 2 µg/mL
MIC ([5]; subsp. subtilis str. 168, 24 h): < 2 µg/mL
MIC ([6]; RN4220, 24 h): < 2 µg/mL

NCc1ccccc1
MIC [1]: inactive
MIC [2]: inactive
MIC [3]: inactive
MIC [4]: inactive
MIC ([5]; subsp. subtilis str. 168): inactive
MIC [6]: inactive

CC(C)SCC(=O)NCC(=O)NCc1ccccc1
MIC ([1]; K-12 MG1655, 24 h): > 128 µg/mL
MIC ([2]; ATCC 51907, 24 h): > 128 µg/mL
MIC [3]: > 128 µg/mL
MIC ([4]; ATCC 11778, 24 h): > 128 µg/mL
MIC ([5]; subsp. subtilis str. 168, 24 h): > 128 µg/mL
MIC ([6]; RN4220, 24 h): > 128 µg/mL

NCCCCNC(=O)C(c1ccc(Br)cc1)N(Cc1ccccc1)C(=O)CCS (stereo not drawn)
Activity [1]: Dose-dependent effect
MIC ([1]; K-12 MG1655, 24 h): 32 µg/mL (≈ 66.9 µM)
Activity [2]: Dose-dependent effect
MIC ([2]; ATCC 51907, 24 h): 16 µg/mL (≈ 33.4 µM)
Activity [3]: Dose-dependent effect
MIC [3]: 4 µg/mL (≈ 8.36 µM)
Activity [4]: Dose-dependent effect
MIC ([4]; ATCC 11778, 24 h): 8 µg/mL (≈ 16.7 µM)
Activity ([5]; subsp. subtilis str. 168): Dose-dependent effect
MIC ([5]; subsp. subtilis str. 168, 24 h): 4 µg/mL (≈ 8.36 µM)
Activity [6]: Dose-dependent effect
MIC ([6]; RN4220, 24 h): 8 µg/mL (≈ 16.7 µM)
Activity [7]: >3 log10CFU

CCCC(=O)N(Cc1ccccc1)C(C(=O)NCCCCN)c1ccc(Br)cc1 (stereo not drawn)
MIC ([1]; K-12 MG1655, 24 h): 256 µg/mL (≈ 556 µM)
MIC ([2]; ATCC 51907, 24 h): 64 µg/mL (≈ 139 µM)
MIC [3]: 32 µg/mL (≈ 69.5 µM)
MIC ([4]; ATCC 11778, 24 h): 32 µg/mL (≈ 69.5 µM)
MIC ([5]; subsp. subtilis str. 168, 24 h): 16 µg/mL (≈ 34.8 µM)
MIC ([6]; RN4220, 24 h): 32 µg/mL (≈ 69.5 µM)
